The target in data set [1] is Sphingosine 1-phosphate receptor 2 (Homo sapiens, UniProt O95136). Put plainly: Displacement of [33P]sphingosine 1 phosphate from human S1P2 receptor expressed in CHO cells. In kind it is cell-based.
Data set [2] addresses T1, Sphingosine 1-phosphate receptor 1 (Homo sapiens, UniProt P21453). Nature of the data set: Displacement of [33P]sphingosine 1 phosphate from human S1P1 receptor expressed in CHO cells. In kind it is cell-based.
Data set [3] deals with T2, Sphingosine 1-phosphate receptor 4 (Homo sapiens, UniProt O95977).
T2 sequence (O95977 whole entry): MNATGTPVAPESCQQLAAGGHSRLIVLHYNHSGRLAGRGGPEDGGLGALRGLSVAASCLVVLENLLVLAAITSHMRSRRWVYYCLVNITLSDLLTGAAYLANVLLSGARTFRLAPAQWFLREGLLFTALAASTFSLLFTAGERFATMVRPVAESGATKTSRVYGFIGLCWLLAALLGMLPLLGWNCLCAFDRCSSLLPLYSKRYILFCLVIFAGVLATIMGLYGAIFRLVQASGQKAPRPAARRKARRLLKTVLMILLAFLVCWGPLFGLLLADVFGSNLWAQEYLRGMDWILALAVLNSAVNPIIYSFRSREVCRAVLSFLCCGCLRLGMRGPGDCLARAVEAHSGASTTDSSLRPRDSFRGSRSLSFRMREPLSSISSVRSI
Put plainly: Displacement of [33P]sphingosine 1 phosphate from human S1P4 receptor expressed in CHO cells. In kind it is cell-based. In short, it runs like this: (§1)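 Competition binding with [33P]-labeled S1P on membranes of CHO cells stably expressing each human S1P receptor. Values are the mean of n = 3 determinations.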

Data set [4] can be described thus: Plasma clearance in rat at 2 mg/kg, po and 1 mg/kg, iv. In kind it is ADME, organism-based. In short, it runs like this: (§2)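 Rat PK at 2.0 mpk po and 1.0 mpk iv. Plasma compound levels measured.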
Data set [5] in a line: Half life in rat at 2 mg/kg, po and 1 mg/kg, iv. In kind it is ADME, organism-based. The following applies: in vivo. In short, it runs like this:
as §2

Data set [6] can be described thus: Bioavailability in rat at 2 mg/kg, po and 1 mg/kg, iv. In kind it is ADME, organism-based. The following applies: in vivo. The method in brief:
as §2

A short description of data set [7]: Cmax in rat at 2 mg/kg, po and 1 mg/kg, iv. In kind it is ADME, organism-based. Particulars: in vivo. The method in brief:
as §2

Data set [8] can be described thus: Volume of distribution at steady state in rat at 2 mg/kg, po and 1 mg/kg, iv. In kind it is ADME, organism-based. The following applies: in vivo, read-out: Vdss.
Data set [9] concerns the target T3, Sphingosine 1-phosphate receptor 3 (Homo sapiens, UniProt Q99500). Nature of the data set: Activity at human S1P3 receptor expressed in CHO cells by [35S]GTP-gamma-S binding assay. In kind it is functional, cell-based. In short, it runs like this: (§3)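 Agonism measured as ligand-induced [35S]-GTPγS binding to membranes of CHO cells stably expressing the human S1P receptor.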
A general note: GTPγS resists hydrolysis and so accumulates on activated G proteins.

Data set [10] addresses T1, Sphingosine 1-phosphate receptor 1. Put plainly: Activity at human S1P1 receptor expressed in CHO cells by [35S]GTPgammaS binding assay. In kind it is functional, cell-based. In short, it runs like this:
as §3

For data set [11], the target named is Sphingosine 1-phosphate receptor 5 (Homo sapiens, UniProt Q9H228). Put plainly: Displacement of [33P]sphingosine 1 phosphate from human S1P5 receptor expressed in CHO cells. In kind it is cell-based. In short, it runs like this:
as §1

Data set [12] has as its system Mus musculus. Put plainly: Decrease in peripheral blood lymphocytes in po dosed mouse after 3 hrs. In kind it is functional. In short, it runs like this:
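Compound given orally to mice. Peripheral blood lymphocyte counts taken 3 h after dosing, expressed as average percent decrease in n = 3 animals versus controls (n = 3). ED50 from dose-titration.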

Data set [13] has as its target T3, Sphingosine 1-phosphate receptor 3. Put plainly: Displacement of [33P]sphingosine 1 phosphate from human S1P3 receptor expressed in CHO cells. In kind it is cell-based.

Broadly, the IC50 is the concentration that gives 50% inhibition. The low end stands for greater potency in that assay, the high end for weaker potency in that assay. What is called half-life is the time needed for the level to fall by half in the phase considered. Higher therefore signals slow decline. As a reminder, the bioavailability is dose-corrected exposure relative to a reference, in per cent. Read a high bioavailability as good availability. Broadly, the Cmax is the maximum level reached in the sampled fluid or tissue. A word on the EC50: it is the concentration at which the effect is half-maximal. A higher EC50 goes with a less potent agent. One may read the ED50 as the dose that gives a 50% effect, or the effect in half of the subjects.

T3 sequence (Q99500 whole entry): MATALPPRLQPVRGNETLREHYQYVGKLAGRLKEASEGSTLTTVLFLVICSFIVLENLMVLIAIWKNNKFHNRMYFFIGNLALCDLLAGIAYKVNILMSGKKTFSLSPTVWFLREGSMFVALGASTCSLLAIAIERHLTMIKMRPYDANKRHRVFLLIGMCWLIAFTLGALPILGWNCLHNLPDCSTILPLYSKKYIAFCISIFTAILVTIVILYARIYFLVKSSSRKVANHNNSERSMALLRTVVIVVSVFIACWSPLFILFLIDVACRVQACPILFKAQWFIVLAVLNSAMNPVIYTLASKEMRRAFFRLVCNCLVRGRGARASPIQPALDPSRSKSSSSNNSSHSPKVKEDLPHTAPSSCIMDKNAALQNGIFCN
T1 sequence (P21453 whole entry): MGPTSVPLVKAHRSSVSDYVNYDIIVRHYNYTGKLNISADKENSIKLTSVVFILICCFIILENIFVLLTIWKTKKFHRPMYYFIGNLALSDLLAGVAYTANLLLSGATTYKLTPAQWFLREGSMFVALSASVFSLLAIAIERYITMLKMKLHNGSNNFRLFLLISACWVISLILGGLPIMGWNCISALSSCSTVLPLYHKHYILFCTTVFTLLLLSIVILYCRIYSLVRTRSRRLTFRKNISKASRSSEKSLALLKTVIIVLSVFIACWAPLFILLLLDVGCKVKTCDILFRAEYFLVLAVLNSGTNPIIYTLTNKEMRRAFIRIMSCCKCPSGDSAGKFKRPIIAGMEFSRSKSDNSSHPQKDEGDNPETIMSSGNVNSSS
Sequence of Sphingosine 1-phosphate receptor 2 (O95136 whole entry): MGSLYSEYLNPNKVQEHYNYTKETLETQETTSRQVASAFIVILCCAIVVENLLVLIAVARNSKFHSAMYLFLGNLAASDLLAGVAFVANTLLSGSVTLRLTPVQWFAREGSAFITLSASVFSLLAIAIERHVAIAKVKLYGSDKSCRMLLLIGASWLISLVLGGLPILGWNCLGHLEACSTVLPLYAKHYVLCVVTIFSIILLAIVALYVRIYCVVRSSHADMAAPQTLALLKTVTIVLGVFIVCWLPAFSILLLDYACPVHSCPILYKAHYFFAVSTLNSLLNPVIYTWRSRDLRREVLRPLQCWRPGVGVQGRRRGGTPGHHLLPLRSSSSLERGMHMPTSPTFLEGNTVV
Sequence of Sphingosine 1-phosphate receptor 5 (Q9H228 whole entry): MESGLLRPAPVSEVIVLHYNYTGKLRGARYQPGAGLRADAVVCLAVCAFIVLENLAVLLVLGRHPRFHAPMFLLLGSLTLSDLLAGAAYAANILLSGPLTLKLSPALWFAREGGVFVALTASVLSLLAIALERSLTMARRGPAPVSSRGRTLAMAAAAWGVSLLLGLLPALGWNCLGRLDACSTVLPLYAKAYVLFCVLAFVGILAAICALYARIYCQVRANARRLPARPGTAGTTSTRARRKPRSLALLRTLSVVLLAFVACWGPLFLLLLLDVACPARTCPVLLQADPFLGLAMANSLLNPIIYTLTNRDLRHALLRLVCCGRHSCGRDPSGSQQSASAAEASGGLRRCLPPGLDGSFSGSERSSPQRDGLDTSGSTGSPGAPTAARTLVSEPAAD

For the molecule `O=C(O)C1CN(Cc2ccc(-c3noc(-c4cc(-c5ccccc5)c(C(F)(F)F)s4)n3)cc2)C1`, the IC50 in data set [1] was above 10000 nM; in [2], 8.3 nM (antagonist); in data set [3], 10000 nM; in [11], 16 nM (antagonist); in [13], 1000 nM (antagonist). Moreover, in [4], the clearance turned out to be 2.2 mL/min/kg. Besides, the half-life in data set [5] was 10.5 h. Besides, the bioavailability in data set [6] turned out to be 64%. The molecule also had a Cmax in data set [7] of 1300 nM. Further, the Vd in [8] stood at 1.9 L/kg. The concentration for a half-maximal effect (EC50) is listed as 17 nM (agonist) in [9] and 0.2 nM (agonist) in data set [10]. The median effective dose (ED50) in [12] came to 0.07 mg/kg.

These data come from ChEMBL document CHEMBL1149292, “A rational utilization of high-throughput screening affords selective, orally bioavailable 1-benzyl-3-carboxyazetidine sphingosine-1-phosphate-1 receptor agonists” (J Med Chem, 2004).
